High-throughput results: PubChem, The Scripps Research Institute Molecular Screening Center
The list is not random: actives were taken first. Their share in the collection is about 1.8%.
CHRM5 PAM – positive allosteric modulators of human muscarinic M5 receptor. P08912. activation, % at 3 µM. CHO-K1 hM5, Fluo-8 calcium, ACh EC20 PAM; 0% = ACh EC20, 100% = ACh EC100. hit rate 0.3% among 360,000;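 active = activation above the run cutoff, the mean activation of all test compounds plus 3 SD, cut at about 18% in these data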
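Measured by: Fluo-8 calcium fluorescence; material: human M5 receptor in CHO-K1 cells; schedule: Post-acetylcholine fluorescence recording 140 s; benchmarks: low control EC20 acetylcholine (0%), high control EC100 acetylcholine (100%); read-out: Max/basal fluorescence ratio as % of EC20–EC100 ACh window; compound: single dose, 3 µM nominal final test concentration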
CHRM4 PAM – potentiates acetylcholine response at human M4 receptor | CHO-K1 hM4/Gqi5, Fluo-8 calcium fluorescence, ACh EC20; 0% = ACh EC20, 100% = maximal ACh | P08173 | hit rate 0.4% among 360,000 | activation, % at 3 µM;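 active = activation above its plate's cutoff, the mean activation of sample wells plus 3 SD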
Target sequence (P08173 whole entry, looked up): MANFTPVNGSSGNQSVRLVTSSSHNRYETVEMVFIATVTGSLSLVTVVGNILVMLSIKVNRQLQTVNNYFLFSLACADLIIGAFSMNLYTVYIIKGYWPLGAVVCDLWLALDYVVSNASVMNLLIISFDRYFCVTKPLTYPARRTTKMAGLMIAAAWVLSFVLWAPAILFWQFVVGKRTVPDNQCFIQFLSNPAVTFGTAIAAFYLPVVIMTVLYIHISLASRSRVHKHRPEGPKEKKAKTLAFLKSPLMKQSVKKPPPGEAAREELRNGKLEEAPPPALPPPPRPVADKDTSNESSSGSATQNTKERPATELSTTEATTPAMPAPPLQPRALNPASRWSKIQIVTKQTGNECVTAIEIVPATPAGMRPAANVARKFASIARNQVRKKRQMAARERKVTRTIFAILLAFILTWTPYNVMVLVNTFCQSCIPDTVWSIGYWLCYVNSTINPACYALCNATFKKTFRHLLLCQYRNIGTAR
CHRM5 antagonist – CHRM5 antagonism in calcium assay; inhibition, % at 3 µM; CHO-hM5 cells, Fluo-8 calcium fluorescence, ACh EC80; P08912; hit rate 0.59% among 360,000; AID 624040;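 active = inhibition above a per-plate cutoff, the mean of that plate's test compounds plus 3 SD, cut at about 27% in these data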
M4 antag – blocks acetylcholine activation of human M4 receptor | P08173 | CHO-hM4 cells, ACh EC80, Fluo-8 calcium fluorescence | inhibition, % at 3 µM | hit rate 0.73% among 360,000 | AID 624125;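 active = inhibition above its plate's cutoff, the mean inhibition of sample wells plus 3 SD, cut at about 27% in these data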
M4 ag – agonists of human muscarinic M4 receptor (CHRM4); P08173; CHO-K1 hM4/Gqi5, Fluo-8 calcium fluorescence; vehicle 0%, full acetylcholine response 100%; activation, % at 3 µM; hit rate 0.14% among 360,000;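 active = activation above the run mean over all test wells plus 3 SD, cut at about 32% in these data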;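 also: peak over basal fluorescence ratio per well then scaled between controls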
M5 ag – agonists of human muscarinic M5 receptor (CHRM5) | CHO-K1 hM5 cells, Fluo-8 calcium fluorescence; 0% DMSO wells, 100% maximal acetylcholine response | activation, % at 3 µM | hit rate 0.19% among 360,000 | AID 624037;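 active = activation above the run's mean over test compounds plus 3 SD, cut at about 23% in these data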;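 also: signal is peak over basal fluorescence ratio across the kinetic read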
Large screens that a line does not name were inactive.

CN(c1nc2ccccc2nc1Cl)S(=O)(=O)c1ccccc1	none
CCN1CCCC1CNC(=O)c1ccc(Sc2ccc(F)cc2)c([N+](=O)[O-])c1 (stereo not given)	M4 antag 95
O=C(N/C(=C/c1ccc(Cl)cc1)c1nc2ccccc2[nH]1)c1ccco1	none
Cc1onc(-c2ccccc2)c1C(=O)NC(=S)NNC(=O)c1ccccc1O	M4 ag 44.2
Cc1oc2c(CN3CCCC3)c(O)ccc2c(=O)c1-c1ccc(Cl)cc1	M4 antag 69.5
Cc1ccc2nc(-c3ccc(N)cc3)sc2c1	CHRM4 PAM 13
CC(C)COc1ccc(C(=O)Nc2sc3c(c2C(=O)O)CC(C)(C)OC3)cc1	CHRM5 antagonist 34.1
CCN1CCC[C@H]1CNCCCn1cnc2c(SC)ncnc21	none
Cc1ccc(NC(=O)c2ccc(NCc3ccc(F)cc3)nc2)cc1	CHRM5 antagonist 32
COC(=O)CNC(=O)CNC(=O)Nc1ccccc1	none
O=C1Nc2ccc(Br)cc2/C1=C/C(=O)c1ccc2c(c1)OCO2	M4 antag 47, M5 ag 34
COc1ccc(C(CNC(=O)CNC(=O)c2cccc(C)c2)N2CCCCC2)cc1 (stereo not given)	none
CN(C)CC/C=C1/c2ccc(F)cc2Sc2ccc(Cl)cc21	CHRM5 antagonist 99, M4 antag 100
CCN(CC)c1ccc(/C=C(/C#N)C(=O)NC(C)C)o1	none
CCOC(=O)c1sc(/N=C/c2ccc(O)cc2O)cc1C	none
COc1ccc(CCN(Cc2cc3cccc(C)c3[nH]c2=O)C(=O)NC2CCCCC2)cc1OC	M4 antag 31
CN1CCN(CCC=C2c3ccccc3Sc3ccc(S(=O)(=O)N(C)C)cc32)CC1	none
Cc1cc(C)c(C)c(S(=O)(=O)N2CCN(c3ncnc4sc(C)c(C)c34)CC2)c1C	none
NS(=O)(=O)c1ccc(Nc2nc(-c3cccc([N+](=O)[O-])c3)cs2)cc1	none
Cc1ccc2c(c1)[C@H]1[C@H](CO2)[C@H](c2ccccc2)[C@]2(C)C(=O)N(Cc3ccc(F)cc3)CC(=O)N12	M5 ag 24
O=C(Nc1ccc([N+](=O)[O-])cc1)Nc1ccc(Cl)cc1F	CHRM5 antagonist 41
COc1cccc(N2CCN(C(=S)Nc3cc(C)cc(C)c3)CC2)c1	none
C[C@@H]1C2CC(C/C2=N\NC(=O)c2ccncc2)C1(C)C (stereo not given in full)	CHRM5 PAM 39
CCCCNc1c(-c2ccc(OC)c(SC3CCCCC3)c2)nc2cc(C)ccn12	M4 antag 28.6
CNc1ccc(-c2ccccc2OC)cn1	none
COc1ccccc1/C=C/C(=O)OCC(=O)c1c(N)n(C)c(=O)n(C)c1=O	CHRM5 PAM 19.4
CN(Cc1ccc(Cl)cc1)C(CCc1ccccc1)C(=O)NC1CCCCC1 (stereo not given)	none
O=C(O)c1ccc(N/N=C/c2cccc(F)c2)cc1	none
O=C(CSc1nc(O)cc(=O)n1-c1ccccc1)Nc1ccc2c3c(cccc13)CC2	CHRM4 PAM 20
COC(=O)c1[nH]c2ccc(F)cc2c1NS(=O)(=O)c1ccc(F)c(C)c1	M4 antag 40
CCOC(=O)C1CCCN(C(=O)Cc2ccc(C)cc2)C1 (stereo not given)	none
O=C(Nc1cccc(Cl)c1)Nc1ccc(Br)cc1F	none
Cc1c(O)nc(SCC(=O)Nc2ccc3c4c(cccc24)CC3)n(-c2ccccc2)c1=O	none
O=C(c1ccc(F)cc1)N1CCCN(c2nc(-c3ccccc3)ns2)CC1	CHRM5 PAM 20
CC(C)NC(=O)c1ccc(CN2CCC(Cc3ccccc3)CC2)cc1	M4 antag 66.9
CC(=O)Nc1cccc(/C(C)=N/Nc2ccc(S(=O)(=O)Nc3ccccc3C(=O)O)cc2[N+](=O)[O-])c1	CHRM4 PAM 20
CCN(C(=O)COC(=O)c1cccnc1SC)c1c(N)n(Cc2ccccc2)c(=O)[nH]c1=O	none
CCc1ccc(OCc2nnc(SCc3ccc(C(=O)O)cc3)o2)cc1	CHRM4 PAM 27
Cc1nn(CC(=O)N2CCN(c3ccccc3)CC2)c(C)c1[N+](=O)[O-]	M4 antag 37
